Reference: publication PMC4535927 (Angewandte Chemie (International ed. in English), 2015)
“Also recorded” adds a separate entry of the source.

Experiments:
RET^V804M [1] = biological target: T1, RET^V804M (Homo sapiens, UniProt P07949, V804M); conditions: cited from earlier work
[2] = One-week tolerability in mice; type: in vivo; conditions: increased linearly with dose, doses up to 100.0 mg/kg
RET^C634Y = RET^C634Y (Homo sapiens, UniProt P07949, C634Y); assay: RET C634Y tyrosine phosphorylation in NIH3T3 fibroblasts; type: cell-based
RET^C634Y, sequence (P07949 29-1114 C634Y): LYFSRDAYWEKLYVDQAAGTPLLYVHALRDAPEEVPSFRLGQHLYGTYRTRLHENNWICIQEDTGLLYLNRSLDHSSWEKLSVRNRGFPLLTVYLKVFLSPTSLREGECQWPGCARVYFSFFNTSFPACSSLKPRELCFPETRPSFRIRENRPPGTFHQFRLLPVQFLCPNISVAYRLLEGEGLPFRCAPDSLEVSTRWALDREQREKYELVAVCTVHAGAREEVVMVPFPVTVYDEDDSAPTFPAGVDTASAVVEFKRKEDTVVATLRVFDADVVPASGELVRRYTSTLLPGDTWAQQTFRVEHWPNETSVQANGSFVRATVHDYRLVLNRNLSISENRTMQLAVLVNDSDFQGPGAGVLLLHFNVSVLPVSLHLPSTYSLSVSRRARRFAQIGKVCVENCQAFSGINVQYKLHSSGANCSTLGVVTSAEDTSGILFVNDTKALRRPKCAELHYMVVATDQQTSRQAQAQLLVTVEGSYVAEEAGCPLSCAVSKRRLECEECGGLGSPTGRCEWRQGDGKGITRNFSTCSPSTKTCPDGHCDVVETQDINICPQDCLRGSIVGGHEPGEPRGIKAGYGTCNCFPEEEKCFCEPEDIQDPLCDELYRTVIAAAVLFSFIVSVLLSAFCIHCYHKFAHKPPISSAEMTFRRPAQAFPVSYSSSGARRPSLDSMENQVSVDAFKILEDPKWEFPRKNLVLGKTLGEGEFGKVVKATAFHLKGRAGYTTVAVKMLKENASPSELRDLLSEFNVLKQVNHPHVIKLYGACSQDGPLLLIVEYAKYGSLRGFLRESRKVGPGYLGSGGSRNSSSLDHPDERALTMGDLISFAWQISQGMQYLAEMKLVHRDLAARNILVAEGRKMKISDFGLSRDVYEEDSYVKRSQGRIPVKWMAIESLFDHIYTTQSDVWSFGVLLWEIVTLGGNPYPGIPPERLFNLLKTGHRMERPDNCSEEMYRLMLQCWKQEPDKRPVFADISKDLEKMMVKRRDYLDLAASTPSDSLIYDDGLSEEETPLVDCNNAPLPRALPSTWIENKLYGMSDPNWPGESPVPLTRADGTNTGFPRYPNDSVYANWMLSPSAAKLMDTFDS

RET^M918T = RET^M918T (Homo sapiens, UniProt P07949, M918T); assay: Cell-based RET inhibition, oncogenic RET M918T
RET^M918T, sequence (P07949 29-1114 M918T): as the sequence (P07949 29-1114 C634Y) above, with Y606C, M890T counted along it

RET = RET (Homo sapiens, UniProt P07949); assay: RET kinase microfluidics separation based assay; type: biochemical; conditions: read-out: IC50, RET; [ATP] = 190 μM; means of at least three experiments
RET, sequence (P07949 29-1114): as the sequence (P07949 29-1114 C634Y) above, with Y606C counted along it
Procedure, shortened: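 Recombinant RET activity measured by a microfluidic separation-based kinase assay at [ATP] 190 µM. IC50 values are means of at least three independent experiments.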

VEGFR2 [3] = biological target: T2, VEGFR2 (Homo sapiens, UniProt P35968); assay: VEGFR2 kinase microfluidics separation based assay; type: biochemical; conditions: read-out: IC50, VEGFR2; [ATP] = 190 μM
T2 sequence (P35968 20-1356): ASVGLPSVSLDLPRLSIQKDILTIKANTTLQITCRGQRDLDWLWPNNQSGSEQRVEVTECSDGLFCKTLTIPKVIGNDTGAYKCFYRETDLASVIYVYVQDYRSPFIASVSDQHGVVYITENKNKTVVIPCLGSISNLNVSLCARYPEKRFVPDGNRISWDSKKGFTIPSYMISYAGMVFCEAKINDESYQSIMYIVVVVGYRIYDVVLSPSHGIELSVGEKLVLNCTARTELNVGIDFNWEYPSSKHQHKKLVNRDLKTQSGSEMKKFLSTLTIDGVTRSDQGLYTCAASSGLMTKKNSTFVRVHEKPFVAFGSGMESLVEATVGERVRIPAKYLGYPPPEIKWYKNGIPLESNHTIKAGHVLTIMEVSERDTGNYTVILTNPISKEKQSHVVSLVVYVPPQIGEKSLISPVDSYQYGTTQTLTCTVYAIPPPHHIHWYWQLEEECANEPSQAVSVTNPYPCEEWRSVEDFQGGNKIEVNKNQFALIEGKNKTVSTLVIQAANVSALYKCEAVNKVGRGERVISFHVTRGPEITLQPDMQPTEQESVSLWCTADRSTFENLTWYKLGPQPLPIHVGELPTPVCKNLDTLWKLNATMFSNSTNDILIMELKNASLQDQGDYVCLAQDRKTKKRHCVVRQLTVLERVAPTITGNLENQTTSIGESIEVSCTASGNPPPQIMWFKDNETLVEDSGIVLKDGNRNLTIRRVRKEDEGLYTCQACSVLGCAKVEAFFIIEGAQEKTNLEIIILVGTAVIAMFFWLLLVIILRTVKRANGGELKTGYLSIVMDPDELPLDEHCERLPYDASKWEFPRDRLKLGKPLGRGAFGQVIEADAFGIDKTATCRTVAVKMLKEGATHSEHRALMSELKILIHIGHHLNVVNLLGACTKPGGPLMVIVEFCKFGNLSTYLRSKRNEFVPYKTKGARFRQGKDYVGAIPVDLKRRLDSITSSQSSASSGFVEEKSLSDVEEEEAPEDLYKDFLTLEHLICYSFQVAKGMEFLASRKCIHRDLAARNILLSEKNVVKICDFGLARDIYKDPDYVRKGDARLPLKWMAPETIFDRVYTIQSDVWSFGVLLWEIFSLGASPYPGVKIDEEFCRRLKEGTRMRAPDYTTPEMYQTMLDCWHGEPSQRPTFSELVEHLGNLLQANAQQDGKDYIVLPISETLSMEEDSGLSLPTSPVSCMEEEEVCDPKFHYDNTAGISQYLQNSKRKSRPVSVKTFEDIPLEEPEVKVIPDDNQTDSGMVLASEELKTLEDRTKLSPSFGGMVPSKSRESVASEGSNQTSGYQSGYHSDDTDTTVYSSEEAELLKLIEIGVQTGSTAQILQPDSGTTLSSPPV

VEGFR2 [4] = biological target: T2, VEGFR2; assay: VEGFA-induced VEGFR2 phosphorylation in HUVEC cells; type: cell-based; conditions: 1.0 nM, endogenous level
VEGFR2 [5] = biological target: T2, VEGFR2; assay: VEGFA-induced VEGFR2 phosphorylation in transfected HEK293 cells; type: cell-based; conditions: 1.0 nM
RET^V804L = RET^V804L (Homo sapiens, UniProt P07949, V804L); assay: Cell-based RET inhibition, RET V804L
RET^V804L, sequence (P07949 29-1114 V804L): as the sequence (P07949 29-1114 C634Y) above, with Y606C, V776L counted along it

[6] = Pharmacokinetic properties; conditions: in vivo
RET^V804M [7] = biological target: T1, RET^V804M; assay: Cell-based RET inhibition, RET V804M
RET oncoproteins = assay: Cell-based phosphorylation of all tested RET oncoproteins; conditions: 1.0 nM
RET^V804M [8] = biological target: T1, RET^V804M; assay: RET V804M kinase microfluidics separation based assay; type: biochemical; conditions: read-out: IC50, RET^V804M; [ATP] = 190 μM
parental NIH3T3 cells = assay: Growth of parental NIH3T3 cells; type: cell-based; conditions: up to 100.0 nM
NIH3T3 RET^C634Y tumors = assay: Tumors induced by NIH3T3 RET C634Y cells in nu/nu mice; type: in vivo
Procedure, shortened: (§1)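 Immunodeficient nu/nu mice were injected with NIH3T3 fibroblasts transformed by RET C634Y or by HRas G12V (Ras control). Before tumors appeared, mice received test compound orally at 1.0, 3.0 or 10.0 mg/kg/day or were left untreated. Tumor formation was scored. Tumor tissue was analysed for RET and VEGFR2 phosphorylation and for MAPK and mTOR signaling.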

NIH3T3 RET^C634Y cells = assay: In vitro cell proliferation of NIH3T3 RET C634Y; type: cell-based; conditions: read-out: IC50, cell proliferation
NIH3T3 HRas^G12V tumors = assay: Tumors induced by NIH3T3 HRas G12V cells in nu/nu mice; type: in vivo
Procedure, shortened: as §1

RET^C634R = RET^C634R (Homo sapiens, UniProt P07949, C634R); assay: Cell-based RET inhibition, oncogenic RET C634R; conditions: compared with predecessor compounds 1, 2 and 3a
RET^C634R, sequence (P07949 29-1114 C634R): as the sequence (P07949 29-1114 C634Y) above, with Y606R counted along it

T1 sequence (P07949 29-1114 V804M): as the sequence (P07949 29-1114 C634Y) above, with Y606C, V776M counted along it

COc1cc2nccc(Oc3ccc(NC(=O)C4(C(=O)Nc5ccc(F)cc5)CC4)cc3)c2cc1OC [cabozantinib]
Response of RET^V804M to the drug (RET^V804M [1]): refractory

Cn1cc(-c2ccc3c(c2)ncn3-c2ccc(CC(=O)Nc3cc(C(C)(C)C)on3)cc2)cn1 [Pz-1]
Alanine transaminase (ALT) [2]: remaining within a normal range | RET^C634Y tyrosine phosphorylation (RET^C634Y): efficient inhibition | Activity against RET^M918T (RET^M918T): highly effective | IC50 (RET): < 1 nM | IC50 (VEGFR2 [3]): < 1 nM | VEGFA-induced VEGFR2 phosphorylation (VEGFR2 [4]): inhibiting VEGFA-induced VEGFR2 phosphorylation | VEGFA-induced VEGFR2 phosphorylation (VEGFR2 [5]): inhibiting VEGFA-induced VEGFR2 phosphorylation | Activity against RET^V804L (RET^V804L): highly effective | Pharmacokinetic properties [6]: highly favorable | Activity against RET^V804M (RET^V804M [7]): highly effective | Phosphorylation of RET oncoproteins / clinically relevant RET mutants (RET oncoproteins): strongly inhibited | IC50 (RET^V804M [8]): < 1 nM | Growth inhibition (parental NIH3T3 cells): did not exert detectable growth inhibition | Formation of RET-driven tumors (NIH3T3 RET^C634Y tumors; 1.0 mg/kg/day per os): completely blocked; also recorded: abrogated formation of tumors | RET phosphorylation in tumor tissue (NIH3T3 RET^C634Y tumors; 1.0 mg/kg/day per os): blocked phosphorylation | VEGFR2 phosphorylation in tumors (NIH3T3 RET^C634Y tumors; RET driven tumors, 1.0 mg/kg): inhibited VEGFR2 phosphorylation; also recorded: blocked phosphorylation | MAPK and mTOR mitogenic signaling cascades in tumors (NIH3T3 RET^C634Y tumors; RET-driven tumors): able to inhibit | Formation of tumors induced by RET^C634Y (NIH3T3 RET^C634Y tumors; nu/nu mice, PO 1.0, 3.0 or 10.0 mg/kg/day): completely prevented formation of tumors | IC50 (NIH3T3 RET^C634Y cells): 0.5 nM | VEGFR2 phosphorylation in tumors (NIH3T3 HRas^G12V tumors; Ras driven tumors, 1.0 mg/kg): inhibited VEGFR2 phosphorylation | MAPK signaling in tumors (NIH3T3 HRas^G12V tumors; Ras tumors, 10.0 mg/kg): no effect | RET inhibitory activity towards oncogenic RET^C634R (RET^C634R): increased RET inhibitory activity
